This note sets out measurements from ChEMBL document CHEMBL2346655, “Synthesis and in vitro biological evaluation of 2,6,9-trisubstituted purines targeting multiple cyclin-dependent kinases” (Eur J Med Chem, 2013).

SMILES strings stand for the structures. Active and inactive are the calls of the source. No cut-off for these calls is given here.

The subject of assay [1] is HCT-116. The experiment in a line: Cell cycle arrest in human HCT116 cells assessed as accumulation at subG1 phase at 0.2 uM after 24 hrs by propidium iodide staining-based flow cytometric analysis (reference value: 1.4%). The format is functional. In short, it runs like this:
(§1)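 Sub-confluent cells treated at several concentrations for 24 h, then pulsed with 10 μM BrdU for 30 min at 37 °C before harvest. Cells were PBS-washed, fixed in 70% ethanol, denatured in 2 M HCl and neutralized. Stained with fluorescein anti-BrdU and propidium iodide; DNA content read by flow cytometry with 488 nm excitation.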

Assay [2] relates to HCT-116. The experiment in a line: Cytotoxicity against human HCT116 cells assessed as reduction in number of viable cells after 72 hrs by fluorescence assay. The format is functional, cell-based. The settings on record: HCT-116, 72 h. In short, it runs like this: (§2)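 Three-fold compound dilutions tested in triplicate on cultured cells for 72 h. Viable cells detected by adding Calcein AM and reading fluorescence at 485/538 nm (ex/em).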

The test system of assay [3] is HCT-116. Briefly: Induction of apoptosis in human HCT116 cells assessed as PARP cleavage up to 5 uM after 24 hrs by immunoblotting analysis. Type of assay: functional, cell-based. In short, it runs like this:
(§3)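 Cells were treated for 24 h, harvested directly into Laemmli sample buffer, and run on SDS-PAGE. Proteins were blotted to nitrocellulose, blocked, probed overnight with primary antibodies, then with peroxidase-linked secondaries. Bands were detected by ECL with a CCD camera. PCNA and tubulin served as loading references.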

Assay [4] concerns K562. Briefly: Cell cycle arrest in human K562 cells assessed as accumulation at G2/M phase at 5 uM after 24 hrs by propidium iodide staining-based flow cytometric analysis (reference value: 13.8%). Type of assay: functional. In short, it runs like this: as §1
(Flow cytometry measures light scatter and fluorescence of single cells or particles in a stream.)

The target of assay [5] is Cyclin-dependent kinase 7/ cyclin H (Homo sapiens) (UniProt P51946+P50613). Briefly: Inhibition of CDK7/CyclinH/MAT1-mediated phosphorylation of RNA polymerase 2 at Ser2 in human HCT116 cells up to 25 uM after 24 hrs by immunoblotting analysis. The format is cell-based. The settings on record: HCT-116. The method in brief: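 Treated cells were lysed in Laemmli buffer and separated by SDS-PAGE, then transferred to nitrocellulose. Blots were probed overnight with phospho-RNA polymerase II (S2) and total RNA polymerase II (clone ARNA-3) antibodies, followed by peroxidase secondaries. Signal was developed by ECL on a CCD camera.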
(In general: A western blot detects proteins with antibodies after separation by electrophoresis.)

The subject of assay [6] is HCT-116. The experiment in a line: Cell cycle arrest in human HCT116 cells assessed as accumulation at G2/M phase at 1 uM after 24 hrs by propidium iodide staining-based flow cytometric analysis (reference value: 19.6%). Type of assay: functional. The method in brief: as §1
Assay [7] has as its system K562. Briefly: Cell cycle arrest in human K562 cells assessed as accumulation at G1 phase at 1 uM after 24 hrs by propidium iodide staining-based flow cytometric analysis (reference value: 47.3%). The format is functional. The method in brief: as §1
Assay [8] has as its system K562. Briefly: Cell cycle arrest in human K562 cells assessed as accumulation at G2/M phase at 0.2 uM after 24 hrs by propidium iodide staining-based flow cytometric analysis (reference value: 13.8%). Type of assay: functional. In short, it runs like this:
as §1

The subject of assay [9] is K562. The experiment in a line: Cytotoxicity against human K562 cells assessed as reduction in number of viable cells after 72 hrs by fluorescence assay. Type of assay: functional, cell-based. The settings on record: K562, 72 h. The method in brief: as §2
Assay [10] deals with K562. Briefly: Induction of apoptosis in human K562 cells assessed as caspase-3 activation up to 5 uM after 24 hrs by immunoblotting analysis. The format is functional, cell-based. The method in brief: as §3
Assay [11] concerns the target CDK9/cyclin T1 (Homo sapiens) (UniProt O60563+P50750). Briefly: Inhibition of CDK9/CyclinT1-mediated phosphorylation of RNA polymerase 2 at Ser5 in human HCT116 cells up to 25 uM after 24 hrs by immunoblotting analysis. The format is cell-based. The settings on record: HCT-116. In short, it runs like this:
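Immunoblot: cells lysed by harvesting in Laemmli sample buffer, proteins run on SDS-PAGE, electroblotted to nitrocellulose, blocked, primary antibodies overnight, peroxidase-conjugated secondaries, ECL detection by CCD camera. Antibodies included anti-phospho RNA polymerase II (S2), anti-RNA polymerase II (ARNA-3), anti-p53 (DO-1), anti-p21waf1 (118), anti-PCNA.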

Another assay relates to HOS. The experiment in a line: Cytotoxicity against human HOS cells assessed as reduction in number of viable cells after 72 hrs by fluorescence assay. Type of assay: functional, cell-based. In short, it runs like this:
as §2

In general, IC50 refers to the concentration needed to halve the response being measured. As for `CC[C@@H](Nc1nc(NCc2cc(Cl)ccc2O)c2ncn(C(C)C)c2n1)C(C)O` (mixture of isomers), the Activity in the assay on HCT-116 [1] came to 1.5%; in the assay with K562 [4] it was 31.5%; in the assay with HCT-116 [6] it was 31.8%; in the assay with K562 [7] it was 31.5%; with K562 [8] it was 25.8%. The half-inhibitory concentration (IC50) with HCT-116 [2] worked out at 2 µM; in the assay on K562 [9] it was 3.3 µM; in the assay with HOS, 2.7 µM. For the same compound, the outcome in the assay with HCT-116 [3] was Active. Further, the inhibition entry in assay [5] and in assay [11] was “Active” in each case. Moreover, in the assay with K562 [10], the outcome was inactive.
